Compounds with a hit are over-represented: about 2.7% of the library has one in this group of screens.
TbHK1 inh: blocks Trypanosoma brucei hexokinase 1 activity | recombinant TbHK1, G6PDH-coupled NADH A340 | inhibition, % at 10 µM | actives 0.11% (n = 220,000) | AID 1430;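 active = inhibition of 50% or more in the single-dose primary screen; inactive = inhibition below 50%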
14-3-3 Bad PPI: disrupts binding of bovine 14-3-3 zeta to phospho-Bad peptide; P63103; TR-FRET 14-3-3zeta/Dy647-pBad peptide displacement, 1 h; inhibition, % at 21.7 µM; actives 0.71% (n = 220,000); AID 781;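 active = inhibition above about 70%, limit read from the data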;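 note: 0% = full 14-3-3 plus peptide FRET controls and 100% = background without 14-3-3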
Wee1 degr inh: blocks degradation of human Wee1 kinase; HeLa Luc-Wee1K328M stability, luciferase luminescence; 100% = proteasome inhibitor MG132 effect; reporter increase, % at 5 µM; actives 1.2% (n = 220,000); AID 1321;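 active = activation above the mean of all tested compounds plus 3 SD, set per screening run, cut at about 8.8% in these data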;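 note: cells exposed to compound for 20 h before luminescence read; 0% = DMSO alone and 100% = MG132 at 30 µM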
Target sequence (P30291 whole entry K328M): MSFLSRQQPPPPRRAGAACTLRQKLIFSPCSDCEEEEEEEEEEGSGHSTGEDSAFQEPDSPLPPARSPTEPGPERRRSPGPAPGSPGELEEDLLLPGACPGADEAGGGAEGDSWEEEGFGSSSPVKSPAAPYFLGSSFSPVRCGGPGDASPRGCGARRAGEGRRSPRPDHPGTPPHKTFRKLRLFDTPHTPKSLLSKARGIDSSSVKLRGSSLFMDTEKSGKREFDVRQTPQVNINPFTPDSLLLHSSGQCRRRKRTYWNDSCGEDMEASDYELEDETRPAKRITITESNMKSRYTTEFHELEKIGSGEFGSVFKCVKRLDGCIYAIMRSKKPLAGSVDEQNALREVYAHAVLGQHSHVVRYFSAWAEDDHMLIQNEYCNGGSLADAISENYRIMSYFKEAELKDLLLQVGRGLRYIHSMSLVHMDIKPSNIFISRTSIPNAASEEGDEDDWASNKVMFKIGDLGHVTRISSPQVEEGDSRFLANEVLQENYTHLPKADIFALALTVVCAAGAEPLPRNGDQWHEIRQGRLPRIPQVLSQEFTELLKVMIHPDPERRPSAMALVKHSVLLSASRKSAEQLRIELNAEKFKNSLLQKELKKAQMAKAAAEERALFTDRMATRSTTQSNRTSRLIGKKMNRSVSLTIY
Mdm2 ligase inh: inhibitors of human Mdm2 E3 ubiquitin ligase. cell-based MDM2 ubiquitination luciferase reporter, 2 h; 0 = plate control, 100 = twice control, blank-subtracted. signal enhancement, % at 5 µM. actives 0.11% (n = 210,000);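 active = signal enhancement of 30% or more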;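 note: luminescence tracks abundance of the self-degrading MDM2-luciferase fusion protein; higher signal means inhibition of MDM2 E3 ligase activity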
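Buffer or medium: Cells held in DMEM | Assay system: Stable mammalian line carrying autodegrading MDM2–luciferase fusion reporter | Quantity: 2000 cells/well | Times: 4 h settle plus 2 h compound, 37 °C | Doses: One concentration, 5 µM, with 0.2% DMSO | Technique: Luminescence with SteadyLite reagent, 15 min at room temperature | Benchmarks: Plate controls and plate blanks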
Hck-Nef inh: human Hck-Nef kinase inhibition; P08631; Recombinant Hck-YEEI plus Nef, Z-Lyte FRET kinase assay; inhibition, % at 20 µM; actives 0.68% (n = 220,000);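 active = Hck-Nef kinase inhibition above about 50%, limit read from the data; inactive = inhibition below that limit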;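 note: 0% = DMSO with Hck plus Nef and 100% = Hck alone without Nef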
The depositor's hits bear a star; / = no result given; [ ] = another dose, or the depositor's remark.

SMILES	TbHK1 inh	14-3-3 Bad PPI	Wee1 degr inh	Mdm2 ligase inh	Hck-Nef inh
FC(F)(F)c1ccc(NC(=S)NC2CCCCC2)cc1	-2.3	-8.4	-0.5	-7.4	18.6
O=C(NCCCNCc1ccccc1)c1ccncc1	-1.3	-1.5	-3.8	-17.1	0.8
Cc1oc(-c2ccccc2F)nc1CS(=O)(=O)CC(=O)NCCCc1ccccc1	0.0	4.0	-0.1	-12.8	1.6
CCCCn1c(NC(=O)c2ccc(Br)o2)c(S(=O)(=O)c2ccccc2)c2nc3ccccc3nc21	-22.2	36.2	-0.6	-33.2	84.2*
Cc1ccc(C(=O)NC(=O)OCCn2c(C)cnc2[N+](=O)[O-])cc1	-4.6	74.0*	-0.4	-6.2	19.3
O=C(CCCOc1ccccc1)Nc1ncccn1	0.6	-1.2	-0.9	-5.3	-2.5
CC(C)CNC(=O)NC(=O)COc1ncnc2sccc12	-11.9	-7.2	9.4*	-5.4	-0.7
NC(=O)N/N=C/c1coc2ccc(O)cc2c1=O	-20.1	0.0	5.6	-8.2	31.4
CC(=O)N1C(C)(C)CC(=NOC(=O)c2ccc(C)cc2)CC1(C)C	1.2	-4.5	0.1	-17.1	-28.6
Cn1cc(/C=C/C(=O)c2ccccc2)c2ccccc21	-5.0	90.5*	-0.2	/	18.9
Cc1ccc(NCC(=O)c2ccc([N+](=O)[O-])cc2)cc1	0.5	-4.9	9.4*	-3.0	32.7
CC1CCCCN1C(=O)COc1ccc(F)cc1 (stereo not given)	-3.1	-4.8	9.6*	-13.0	35.2
Cc1ccccc1Nc1nc(=O)c2cc([N+](=O)[O-])ccc2s1	-2.8	3.4	-2.5	-5.4	2.8
S=C(c1ccc(-c2ccc(Br)cc2)o1)N1CCOCC1	-6.7	3.7	10.1*	-6.6	8.5
CCCCC(=O)N/N=C/c1ccc(N2CCOCC2)c([N+](=O)[O-])c1	-27.5	-9.6	-0.3	0.8	1.8
S=c1[nH]nc(-c2ccccn2)n1/N=C/c1ccc(Cl)c(Cl)c1	-3.8	-14.1	-0.3	-5.3	1.6
CCN1CNC(=S)N(c2cc(C)ccc2C)C1	-0.9	-4.1	-2.8	-9.1	-1.4
CC1CCN(C(c2cccs2)c2nnnn2Cc2ccccc2)CC1 (stereo not given)	10.0	79.2*	-1.6	-17.6	-25.9
CC(=O)C1=C(O)C(=O)N(c2ccc(Br)cn2)C1c1ccc(F)cc1 (stereo not given)	-17.6	-0.1	10.6*	-5.0	-4.9
Cc1cccn2c(=O)c3cc(C(=O)NCc4ccco4)c(=N)n(C(C)C)c3nc12	0.1	4.1	-2.3	-16.5	71.6*
O=C1C2C3C=CC(C2C(=O)N1c1ccccc1O)C1C2C(=O)N(c4ccccc4O)C(=O)C2C31 (stereo not given)	1.5	-16.4	8.8*	0.2	23.6
COc1ccc(-c2oc(NC(=O)c3ccc(C)cc3)c(C#N)c2-c2ccc(OC)cc2)cc1	-20.7	87.3*[fluorescence artefact?]	0.3	/	-1.6
O=C(OCC(=O)N1CCCCCC1)c1ccc(Cl)c(S(=O)(=O)N2CCCC2)c1	6.7	-11.2	-2.2	-18.2	22.3
O=C(CS(=O)(=O)Cc1ccccc1)Nc1ccc(S(=O)(=O)N2CCOCC2)cc1	2.2	3.7	-1.0	2.0	0.0
O=C(CSc1ccc2c(c1)OCCO2)Nc1ccc(Cl)cn1	26.7	4.5	11.0*	-0.8	1.7
SMILES	TbHK1 inh	14-3-3 Bad PPI	Wee1 degr inh	Mdm2 ligase inh	Hck-Nef inh
C/C(NCc1cccnc1)=C(\C#N)C(=O)NCc1ccccc1	-0.8	71.3*	-0.4	5.1	2.6
Cc1ccc(NC(=O)c2sc3nc(CCl)[nH]c(=O)c3c2C)c(C)c1	-5.4	3.9	16.2*	-4.9	14.7
O=C(COc1ccccc1)Nc1ncccn1	-5.5	-4.5	-0.1	34.5*	0.9
CC(C)n1nnc2c(=O)oc3ccccc3c21	1.9	-0.2	-0.7	-5.7	-0.4
COCCNC(=O)c1cc2c(=O)n3cccc(C)c3nc2n(Cc2ccncc2)c1=N	27.0	-1.0	-1.5	-2.7	151.1*
CCOc1ccccc1N1CCN(Cc2ccco2)CC1	-4.5	8.3	2.6	-12.4	1.0
CC(C)NS(=O)(=O)c1ccc(CCC(=O)NCc2ccncc2)cc1	-1.9	-6.8	9.5*	-13.7	20.1
Cn1c2ccccc2c(=O)c2c(=O)n(-c3ccccc3)c(C3CCCCC3)nc21	3.0	0.1	-3.3	18.8	7.4
CCCCN(C)CCCNC(=O)CN1C(=O)CSc2ccc(S(=O)(=O)N3CCOCC3)cc21	7.5	6.1	-0.9	-5.5	-10.5
COC(=O)c1c(NC(=O)COC(=O)c2ccccc2O)sc2c1CCCCC2	-5.3	8.0	-1.6	-19.1	2.8
O=C(CCn1ccnc1)Nc1ccc2ccccc2c1	1.3	-12.3	1.6	-9.8	4.8
COc1cc(NC(=O)CN2CCN(Cc3ccc4c(c3)OCO4)CC2)cc(OC)c1	-7.9	82.5*	1.9	-1.1	8.0
Cc1ccc(-c2nc(=S)c3c(n2Cc2ccco2)CCCC3)cc1	-8.1	-5.3	2.1	-11.5	-10.2
COC(=O)c1ccccc1NC(=O)N1CCN(C/C=C/c2ccccc2)CC1	-2.7	-1.5	10.1*	-12.1	0.7
CN(CCNC(=O)CN1C(=O)CSc2ccc(S(=O)(=O)N3CCCC3)cc21)Cc1ccccc1	8.1	5.4	10.2*	-7.0	19.6
O=C(N1CCOCC1)N1CCC(c2nc(-c3ccc(S(=O)(=O)N4CCOCC4)cc3)no2)CC1	-8.4	73.4*	-2.2	0.0	1.6
CC1=NC(=O)C(N=Nc2cccc3ccccc23)N1c1ccccc1 (stereo not given)	-0.5	/	0.4	/	9.7
Cc1ccc(-c2cc(C(F)(F)F)n3ncc(C(=O)N4CCN(C)CC4)c3n2)cc1	-19.3	-8.1	9.2*	-10.3	0.2
CCn1c(COc2ccccc2C)nnc1SCC(=O)CC(=O)Nc1ccccc1	5.3	3.9	11.9*	-5.9	0.2
CCN(CC)Cc1c(O)c(Cl)cc2c3c(c(=O)oc12)CCCC3	-17.7	-5.8	-0.4	-21.4	112.6*
CC(=O)c1ccc(Nc2cc(C)nc3c(C)cccc23)cc1	-35.0	-12.3	10.3*	1.1	17.6
Cc1c(C(=O)Nc2ccc(S(=O)(=O)NCC3CCCO3)cc2)cccc1[N+](=O)[O-] (stereo not given)	4.1	2.2	1.6	-13.9	-5.2
CC(=O)C1=C(O)C(=O)N(c2ccc(O)cc2)C1c1ccc([N+](=O)[O-])cc1 (stereo not given)	-18.0	-6.6	9.3*	-8.8	17.9
CCC(=O)Nc1nc2ccc3sc(C)nc3c2s1	7.3	-1.3	-2.9	-33.5	19.4
COc1ccc(C)cc1NC(=O)C(CCS(C)(=O)=O)NC(C)=O (stereo not given)	-2.4	1.9	0.1	-12.3	0.7
CN(Cc1ccccc1)CC(O)COc1ccc(CNCCCOc2cccnc2)cc1 (stereo not given)	12.7	-14.9	8.9*	-9.4	-7.2
Cc1cc(NC(=O)c2cccc(Oc3ccccc3)c2)n[nH]1	-7.6	-18.0	3.4	-24.9	24.9
Fc1ccccc1COc1ccc(Br)cc1CNCc1cccnc1	13.8	36.6	1.4	-3.0	11.6
Cc1cc(=O)oc2cc(NS(=O)(=O)c3ccc(F)cc3)ccc12	-44.0	23.8	-0.6	0.6	105.5*

From PubChem BioAssay
